High-throughput results from PubChem BioAssay.
In the library only some 2.6% were active in any assay of this set; here they are far more common.
INS-1E GSIS act: GLuc luminescence reporter in INS-1E cells, primary screen for activators of glucose-dependent secretion of insulin; activation, % at 16.6 µM; INS-1E GLuc reporter insulin secretion, 2-3 h; AID 743287; 370,000 tested, 0.61% active;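 active = lowest replicate activation of at least 40%, so every replicate reaches that level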
Ecoli rRNA inh: inhibitors of bacterial rRNA selective over humanized ribosomes; AID 720706; GFP signal change (wild-type ribosome), % (concentration not given with the values); 350,000 tested, 1.6% active; E. coli WT GFP vs humanized-ribosome RFP mutants, fluorescence, 24 h; hits give low values; DMSO median 0, no signal -100;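 active = significant combined selectivity score with lowered wild-type GFP, culture density cut under 30%, mutant RFP and density less affected; inactive = any of these conditions unmet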
MLL AF4-AF9 inh: inhibitors of human MLL-AF4/AF9 interaction. AlphaScreen, biotin-AF4 peptide binding to FLAG-AF9. 350,000 tested, 0.47% active. inhibition, % at 10 µM. P42568;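 active = every replicate reaching a set inhibition limit, whatever the replicate mean, cut at about 25% in these data; inconclusive = mean inhibition reaches that limit but some replicates miss it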
RAD54 inh: RAD54 (human) branch migration inhibition | RAD54 Holliday junction branch migration, FAM/BHQ fluorescence | 360,000 tested, 0.14% active | inhibition, % at 10.4 µM;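 active = mean normalized replicate activity at least 40 and at least half of replicates scoring 40 or more; inconclusive = only one of the two criteria met; inactive = mean below 40 and under half of replicates reaching 40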;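 also: inhibitors cause a drop in the FAM fluorescence signal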
E-sel inducer: E-selectin induction on HUVECs | P16581 | HUVEC E-selectin immunofluorescence imaging; normalized: neutral wells 0, TNF-alpha wells 100 | activation, % at 7.58 µM | 260,000 tested, 0.37% active | AID 686992;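 active = mean E-selectin-positive cell signal at least 10% of the positive control, reached in at least 60% of replicates, without over 20% cell loss; inconclusive = no rule given, readout overlaps actives, possibly toxicity-flagged; inactive = the rest, including those meeting only one limit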
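Assay system: HUVEC, human umbilical vein endothelial cells / Amount: 3,000 HUVEC/well / Controls: TNF-alpha positive control, DMSO neutral control / Compound dosing: single concentration / Medium: EGM-2 over gelatin coat / Evaluation: percent E-selectin-positive cells / Signal: immunofluorescence imaging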
RAD52 anneal inh: RAD52 (human) annealing inhibition; P43351; recombinant RAD52 DNA annealing, FRET fluorescence; inhibition, % at 18.7 µM; 360,000 tested, 0.46% active;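 active = every replicate showing at least 50% inhibition; inconclusive = mean inhibition at least 50% but not in every replicate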
Target sequence (P43351 whole entry, looked up): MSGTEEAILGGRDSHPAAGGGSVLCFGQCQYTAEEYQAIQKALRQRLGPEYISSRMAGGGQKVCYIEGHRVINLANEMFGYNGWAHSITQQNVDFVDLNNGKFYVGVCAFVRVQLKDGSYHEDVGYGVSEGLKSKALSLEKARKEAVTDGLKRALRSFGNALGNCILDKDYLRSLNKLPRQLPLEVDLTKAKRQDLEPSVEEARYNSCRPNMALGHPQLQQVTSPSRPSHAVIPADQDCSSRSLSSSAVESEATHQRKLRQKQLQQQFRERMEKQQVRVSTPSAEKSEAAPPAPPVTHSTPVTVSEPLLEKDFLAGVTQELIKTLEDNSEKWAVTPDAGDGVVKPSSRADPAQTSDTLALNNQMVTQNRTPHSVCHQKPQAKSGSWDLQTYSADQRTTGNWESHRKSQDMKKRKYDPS
Hits are given with their value; - = inactive; ? = inconclusive; . = no result given.

SMILES | INS-1E GSIS act | Ecoli rRNA inh | MLL AF4-AF9 inh | RAD54 inh | E-sel inducer | RAD52 anneal inh
COC(=O)[C@@H]1[C@@H](CO)[C@@H]2Cn3c(ccc(-c4cccc(F)c4)c3=O)[C@H]1N2Cc1ccncc1 | - | - | - | - | - | -
C/C(=N\NC(=O)c1ccccc1O)c1c(O)n(C2CCCCC2)c(=O)[nH]c1=O | - | -18 | - | - | . | -
O=c1[nH]c(=O)n(Cc2ccco2)c(O)c1/C=N/N1CCCCCC1 | - | - | - | - | . | -
[O-]c1ccccc1-[n+]1c(-c2ccccc2)cc(-c2ccccc2)cc1-c1ccccc1 | - | - | - | - | - | 61
O=c1c2ccccc2nc(/C=C/c2ccccc2F)n1-c1ccccc1O | - | -24 | - | - | - | -
CCOc1ccccc1OCC(=O)Nc1ccc(Cl)cc1C(=O)c1ccccc1 | . | - | - | - | - | -
C=CCn1c(O)c(C(C)=NCCCn2ccnc2)c(=O)[nH]c1=O | . | - | - | . | ? | -
NS(=O)(=O)c1ccc(N=Cc2c(O)n(C3CCCCC3)c(=O)n(C3CCCCC3)c2=O)cc1 | 739 | . | . | - | . | .
C/C(=N\NC(=O)c1ccccc1)c1c(O)n(C2CCCCC2)c(=O)[nH]c1=O | - | - | - | - | - | -
Nc1c(C(=O)NCc2ccco2)c2nc3ccccc3nc2n1CCN1CCCCC1 | - | . | . | 75 | . | .
CN1C2CN(CC(F)(F)F)CC1C2c1ccc(Br)cc1 (stereo not drawn) | - | - | . | . | . | .
CNC(=S)N(C)CCc1cc2c(c(OC)c1C=C1C(=O)NC(=O)NC1=O)OCO2 | - | - | 65 | - | . | -
COC(=O)[C@H]1[C@H](CO)[C@H]2Cn3c(ccc(C4=CCCCC4)c3=O)[C@@H]1N2CC1CCCCC1 | - | - | - | . | - | -
O=C([C@H]1N[C@H]2c3cccc(=O)n3C[C@H]2[C@@H]1CO)N1CCCCC1 | - | - | . | . | . | .
C[C@@H]1CC2C3CC=C4C[C@@H](O)CC[C@]4(C)C3CC[C@]2(C)[C@H]1O (stereo partly drawn) | . | - | - | - | - | -
CC(=NCCO)c1c(O)n(C2CCCCC2)c(=O)[nH]c1=O | . | . | . | - | . | .
COC(=O)[C@H]1[C@H](CO)[C@H]2Cn3c(ccc(C4=CCCC4)c3=O)[C@@H]1N2C(=O)C1CCCCC1 | - | - | . | . | - | .
CC(C)N(C(=O)CCl)c1ccccc1 | . | . | - | - | 83 | -
COc1ccc(Cn2c(N)c(C(=O)NCc3ccco3)c3nc4ccccc4nc32)cc1OC | . | . | . | - | . | .
COC(=O)[C@@H]1[C@@H](CO)[C@@H]2Cn3c(ccc(-c4ccccc4F)c3=O)[C@H]1N2Cc1ccncc1 | - | - | - | - | - | 107
C/C(=N\NC(=O)c1ccccc1Cl)c1c(O)n(C2CCCCC2)c(=O)[nH]c1=O | - | -32 | - | - | . | -
CN1C(=O)C(=Cc2coc3ccccc3c2=O)C(=O)N(C)C1=O | - | - | - | . | 36 | -
O=C(COC(=O)c1cccc(O)c1)Nc1ccc(Cl)cc1C(=O)c1ccccc1 | - | -23 | - | . | . | -
O=c1[nH]c(=O)n(Cc2ccco2)c(O)c1C=NC1CCN(Cc2ccccc2)CC1 | - | - | 48 | - | - | -
Clc1cccc(Cl)c1NC1=NCCS1 | - | - | - | - | - | -
SMILES | INS-1E GSIS act | Ecoli rRNA inh | MLL AF4-AF9 inh | RAD54 inh | E-sel inducer | RAD52 anneal inh
O=C(Cc1cccnc1)N1CCCCN2[C@H](CO)[C@@H](c3ccc(C#CC4CC4)cc3)[C@H]2C1 | . | . | - | - | . | -
COC(=O)[C@@H]1[C@@H](CO)[C@@H]2Cn3c(ccc(-c4ccc(F)cc4)c3=O)[C@H]1N2C(=O)c1ccccc1F | - | - | - | - | - | -
COC(=O)[C@@H]1[C@@H](CO)[C@@H]2Cn3c(ccc(-c4cncnc4)c3=O)[C@H]1N2S(=O)(=O)c1ccccc1C | - | - | - | - | - | -
O=C(Cc1cccnc1)N1CCCCN2[C@@H](CO)[C@@H](c3ccc(C#CC4CC4)cc3)[C@@H]2C1 | . | . | - | - | . | -
C[C@@H]1CN([C@@H](C)CO)C(=O)c2c(c3ccccc3n2C)-c2ccccc2CO[C@H]1CN(C)C(=O)Oc1ccccc1 | - | - | - | . | - | -
Clc1cc(Cl)cc(NC2=NCCS2)c1 | - | -26 | - | - | - | -
CCC(=NCCN1CCOCC1)c1c(O)n(C2CCCCC2)c(=O)[nH]c1=O | - | - | - | . | 30 | -
CCOC(=O)c1c(C)n(CC(O)CN2CCOCC2)c2cc(Br)c(OC)cc12 (stereo not drawn) | - | -42 | - | . | - | -
C[C@H]1CC[C@@H]2[C@@H](C)[C@H]3[C@H](C[C@H]4[C@@H]5CC=C6C[C@@H](O[C@@H]7O[C@H](CO)[C@H](O)[C@H](O[C@@H]8O[C@H](CO)[C@@H](O)[C@H](O)[C@H]8O)[C@H]7O[C@@H]7O[C@@H](C)[C@H](O)[C@@H](O)[C@H]7O)CC[C@]6(C)[C@H]5CC[C@]34C)N2C1 | 50 | - | - | - | . | -
C=C(C)Cn1c(=O)n(CC2CS2)c2ccccc21 (stereo not drawn) | 69 | . | . | . | . | .
O=C(Cc1ccncc1)N1CCCCN2[C@@H](CO)[C@@H](c3ccc(C#Cc4ccccc4F)cc3)[C@@H]2C1 | - | - | - | - | - | .
COc1cc(/C=C2\C[C@H]3[C@@H]4CC=C5C[C@@H](N6CCCC6)CC[C@]5(C)[C@H]4CC[C@]3(C)[C@H]2O)cc(OC)c1OC | . | -21 | - | . | - | -
NC(C(=O)O)c1cc(=O)[nH]o1 (stereo not drawn) | - | - | - | - | 84 | -
CC(=O)N1C[C@@H]2C(c3ccc(Br)cc3)[C@H](C1)N2CC1CC1 (stereo partly drawn) | - | - | . | . | . | .
CN1C(=O)C(=Cc2cn(CC#N)c3ccccc23)C(=O)N(C)C1=O | - | - | - | - | - | -
CCCN1[C@@H]2c3ccc(-c4ccc(F)cc4)c(=O)n3C[C@H]1[C@H](CO)[C@H]2C(=O)OC | - | - | - | - | - | 57
COC(=O)[C@H]1[C@H](CO)[C@H]2Cn3c(ccc(-c4ccccc4F)c3=O)[C@@H]1N2Cc1ccccc1 | - | - | - | - | - | -
COc1ccc(CN2CCN(Cc3ccccc3F)CC2)cc1 | 43 | - | - | - | - | -
C=CCn1c(O)c(C(C)=NCCCN(C)C)c(=O)[nH]c1=O | - | - | - | . | 50 | -
O=c1c2ccccc2nc(/C=C\c2ccccc2[N+](=O)[O-])n1-c1ccccc1O | - | -29 | - | - | . | -
COC(=O)[C@H]1[C@H](CO)[C@H]2Cn3c(ccc(-c4ccncc4)c3=O)[C@@H]1N2CCc1ccccc1 | - | - | - | - | - | -
C=CCN1C(=O)NC(=O)/C(=C/c2c(CCN(C)C(=O)c3ccccc3)cc3c(c2OC)OCO3)C1=O | . | . | - | - | . | -
Cc1cccc(N=Nc2ccc(N(C)C)cc2)c1 | - | - | 27 | - | . | -
COC(=O)[C@@H]1[C@@H](CO)[C@@H]2Cn3c(ccc(C4=CCCC4)c3=O)[C@H]1N2CC1CCCCC1 | - | - | - | - | - | -
